The results in this text go back to ChEMBL document CHEMBL3779855, “In vitro screening of 2-(1H-imidazol-1-yl)-1-phenylethanol derivatives as antiprotozoal agents and docking studies on Trypanosoma cruzi CYP51” (Eur J Med Chem, 2016).

For orientation: IC50 means the concentration at which inhibition is half-maximal.

Data set [1] relates to Plasmodium falciparum. The data set can be described thus: Antiparasitic activity against chloroquine-resistant erythrocytic stage of Plasmodium falciparum K1 infected in […] after 72 hrs by NBT staining based spectroscopic analysis. Type of data set: functional, organism-based. The conditions noted are these: K1, 72 h.
Data set [2] is described as follows: Selectivity index, ratio of IC50 for human MRC5 cells to IC50 for nifurtimox-sensitive amastigote stage of Trypanosoma cruzi tulahuen CL2 infected in human MRC5 cells. It counts as toxicity, cell-based. The following applies: read-out: Ratio IC50.
Data set [3] has as its system MRC5. The data set can be described thus: Cytotoxicity against human MRC5 cells assessed as cell viability after 4 to 7 days by Alamar Blue staining based fluorometric analysis. Background: The colour change of resazurin is a common sign of viable cells or microbes.
Data set [4] relates to Leishmania infantum. The data set can be described thus: Antiparasitic activity against amastigote stage of Leishmania infantum MHOM/MA-BE/67 infected in mouse peritoneal macrophages after 5 days by Giemsa staining based microscopic analysis. Type of data set: functional, organism-based. The following applies: MHOM/MA-BE/67, 120 h.
In data set [5] the test system is Trypanosoma brucei rhodesiense. The data set can be described thus: Antiparasitic activity against suramin-sensitive trypomastigote stage of Trypanosoma brucei rhodesiense squib-427 infected in human MRC5 cells after 4 days by Alamar blue staining based fluorimetric analysis. It counts as functional, organism-based. The conditions noted are these: squib-427, 96 h.

Data set [6] relates to Trypanosoma cruzi. Put plainly: Antiparasitic activity against nifurtimox-sensitive amastigote stage of Trypanosoma cruzi tulahuen CL2 infected in human MRC5 cells. Type of data set: functional, organism-based.
Data set [7] can be described thus: Metabolic stability in human liver microsomes at 50 uM after 60 mins by LC-UV-MS analysis in the presence of NADPH-generating system. Type of data set: ADME. The following applies: read-out: Stability. In a few lines: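 Test compound at 50 μM in pH 7.4 phosphate buffer with 2% DMSO, incubated at 37°C for 60 min with human liver microsomal protein and an NADPH-generating system. The reaction was then stopped, and parent drug and metabolites were measured by LC-UV-MS.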

Data set [8] relates to Trypanosoma cruzi. The data set can be described thus: Potency index, ratio of benznidazole IC50 to compound IC50 for nifurtimox-sensitive amastigote stage of Trypanosoma cruzi tulahuen CL2 infected in human MRC5 cells. It counts as functional.

Some results are limits rather than exact numbers.

Consider `O=C(O[C@@H](Cn1ccnc1)c1ccc(Cl)cc1)N1CCN(c2ccc([N+](=O)[O-])cc2)CC1`, for which the IC50 was found to be 2200 nM in data set [1]; 8.7 µM in data set [3]; 12.7 µM in data set [4]; 32.2 µM in data set [5]; 1000 nM in data set [6]. In data set [2], the selectivity ratio stood at 8.7.

Take `O=C(OC(Cn1ccnc1)c1ccc(F)cc1)c1ccc(-c2ccccc2)cc1` (racemic): the IC50 was 600 nM in data set [1]; 7.8 µM in data set [3]; 32.2 µM in data set [4]; 32.2 µM in data set [5]; 710 nM in data set [6]. Moreover, the selectivity ratio in data set [2] worked out at 10.9.

For the compound `O=C(OC(Cn1ccnc1)c1ccc(Cl)cc1)c1ccc(-c2ccccc2)cc1` (racemic), the IC50 is 1900 nM in data set [1]; 7.2 µM in data set [3]; 12.7 µM in data set [4]; 32.4 µM in data set [5]; 480 nM in data set [6]. The selectivity ratio in data set [2] came out at 15.

Regarding `O=C(Cn1ccnc1[N+](=O)[O-])NCc1ccccc1` [BENZNIDAZOLE], inhibition in data set [6] was half-maximal at 1950 nM (IC50).

Take `O=C(OC(Cn1ccnc1)c1ccc(-c2ccccc2)cc1)c1ccc(-c2ccccc2)cc1` (racemic): the IC50 was determined as 7700 nM in data set [1]; 8.8 µM in data set [3]; 8 µM in data set [4]; 29.1 µM in data set [5]; 2720 nM in data set [6]. Further, the selectivity ratio in data set [2] was determined as 3.2.

As for `O=C(OC(Cn1ccnc1)c1ccc(Cl)cc1)N1CCN(c2ccc([N+](=O)[O-])cc2)CC1` (racemic), the half-inhibitory concentration (IC50) in data set [1] came to 2400 nM; in data set [3], 8.2 µM; in data set [4], 8 µM; in data set [5] it was 8 µM; in data set [6], 870 nM. In addition, in data set [2], the selectivity ratio came out at 9.4.

Take `CCCCCCCCCCCCCCCCOP(=O)([O-])OCC[N+](C)(C)C` [MILTEFOSINE]: the midpoint of inhibition in data set [4], the IC50, lay at 10.4 µM.

With `O=C(O[C@H](Cn1ccnc1)c1ccc(Cl)cc1)N1CCN(c2ccc([N+](=O)[O-])cc2)CC1`, the concentration for half-maximal inhibition (IC50) was 1500 nM in data set [1]; 8.5 µM in data set [3]; 12.7 µM in data set [4]; greater than 64 µM in data set [5]; 1320 nM in data set [6]. Besides, in data set [2], the selectivity ratio turned out to be 6.4.

Consider `CC/C(=C(\c1ccccc1)c1ccc(OCCN(C)C)cc1)c1ccccc1` [TAMOXIFEN], for which the IC50 in data set [3] is 10.9 µM.

As to `O=C(Nc1ccc(N2CCN(C(=O)c3ccco3)CC2)cc1)O[C@H](Cn1ccnc1)c1ccc(F)cc1`, the IC50 in data set [1] is 5200 nM; in data set [3] it was 37.5 µM; in data set [4], greater than 64 µM; in data set [5] it was greater than 64 µM; in data set [6], 130 nM. In addition, the selectivity ratio in data set [2] was 288.

As for `O=C(OC(Cn1ccnc1)c1ccc(Cl)cc1)N1CCN(C(=O)c2ccco2)CC1` (racemic), the half-maximal inhibitory concentration (IC50) in data set [1] is 10700 nM; in data set [3], greater than 64 µM; in data set [4], greater than 64 µM; in data set [5], greater than 64 µM; in data set [6], 5840 nM. Also, the selectivity ratio in data set [2] is greater than 10.9.

For `O=C(O[C@@H](Cn1ccnc1)c1ccc(F)cc1)c1ccc(-c2ccccc2)cc1`, the IC50 was 2300 nM in data set [1]; greater than 64 µM in data set [3]; greater than 64 µM in data set [4]; greater than 64 µM in data set [5]; 1800 nM in data set [6]. Also, the selectivity ratio in data set [2] was greater than 35.6.

Take `O=C(Nc1ccc(N2CCN(C(=O)c3ccco3)CC2)cc1)OC(Cn1ccnc1)c1ccc(F)cc1` (racemic): the remaining at 1 h, 50 µM in data set [7] came out at 99%. Besides, the 50% inhibitory concentration (IC50) in data set [1] amounted to 4000 nM; in data set [3], 26.4 µM; in data set [4], 28.9 µM; in data set [5], 32.9 µM; in data set [6], 790 nM. For the same compound, the selectivity ratio in data set [2] came out at 33.4.

As for `O=C(O[C@H](Cn1ccnc1)c1ccc(F)cc1)c1ccc(-c2ccccc2)cc1`, the 50% inhibitory concentration (IC50) in data set [1] worked out at 2000 nM; in data set [3], 8 µM; in data set [4], 34.6 µM; in data set [5] it was 33.7 µM; in data set [6], 490 nM. Further, the selectivity ratio in data set [2] worked out at 16.3.

Turning to `O=C(Nc1ccc(N2CCN(C(=O)c3ccco3)CC2)cc1)O[C@@H](Cn1ccnc1)c1ccc(F)cc1`, the IC50 in data set [1] is 4000 nM; in data set [3], 26.5 µM; in data set [4], greater than 64 µM; in data set [5], greater than 64 µM; in data set [6], 1720 nM. For the same compound, the selectivity ratio in data set [2] turned out to be 15.4.

Consider `O=C(O[C@@H](Cn1ccnc1)c1ccc(Cl)cc1)c1ccc(-c2ccccc2)cc1`, for which the half-maximal inhibitory concentration (IC50) is 2000 nM in data set [1]; 7.8 µM in data set [3]; greater than 64 µM in data set [4]; 32.4 µM in data set [5]; 200 nM in data set [6]. Also, the selectivity ratio in data set [2] was 39.

With `O=C(O[C@H](Cn1ccnc1)c1ccc(Cl)cc1)c1ccc(-c2ccccc2)cc1`, the IC50 in data set [1] was 2100 nM; in data set [3] it was 8.2 µM; in data set [4], 32 µM; in data set [5], 30.1 µM; in data set [6], 560 nM. For the same compound, the selectivity ratio in data set [2] came to 14.6.

As for `O=C(O[C@@H](Cn1ccnc1)c1ccc(F)cc1)N1CCN(c2ccc([N+](=O)[O-])cc2)CC1`, the IC50 turned out to be 1200 nM in data set [1]; 8.7 µM in data set [3]; 20.3 µM in data set [4]; 32.2 µM in data set [5]; 1230 nM in data set [6]. Also, the selectivity ratio in data set [2] was determined as 7.

As to `O=C(O[C@H](Cn1ccnc1)c1ccc(F)cc1)N1CCN(c2ccc([N+](=O)[O-])cc2)CC1`, the IC50 in data set [1] is 1300 nM; in data set [3] it was 8.2 µM; in data set [4] it was greater than 64 µM; in data set [5], greater than 64 µM; in data set [6], 5440 nM. In data set [2], the selectivity ratio was found to be 1.5.

Consider `CCS(=O)(=O)N1CCN(c2ccc(NC(=O)OC(Cn3ccnc3)c3ccc(F)cc3)cc2)CC1` (racemic), for which the remaining at 1 h, 50 µM in data set [7] was 99%. The IC50 in data set [1] was 17200 nM; in data set [3], greater than 64 µM; in data set [4], 38 µM; in data set [5] it was greater than 64 µM; in data set [6], 40 nM. Moreover, the selectivity ratio in data set [2] was greater than 1600. The “Ratio IC50” value in data set [8] turned out to be 50.

Take `Cc1ccc(C(=O)Nc2ccc(S(=O)(=O)O)c3cc(S(=O)(=O)O)cc(S(=O)(=O)O)c23)cc1NC(=O)c1cccc(NC(=O)Nc2cccc(C(=O)Nc3cc(C(=O)Nc4ccc(S(=O)(=O)O)c5cc(S(=O)(=O)O)cc(S(=O)(=O)O)c45)ccc3C)c2)c1` [SURAMIN]: in data set [5], the IC50 came to 0.02 µM.

On to `O=C(OC(Cn1ccnc1)c1ccc(F)cc1)N1CCN(c2ccc([N+](=O)[O-])cc2)CC1` (racemic), for which the IC50 in data set [1] stood at 2600 nM; in data set [3] it was 15.5 µM; in data set [4], 27.2 µM; in data set [5], 27.2 µM; in data set [6], 1680 nM. For the same compound, the selectivity ratio in data set [2] stood at 9.2.
